Scp1 inh = blocks human Scp-1 phosphatase activity; actives 0.88% (n = 340,000); inhibition, % at 20 µM; Recombinant Scp1, phosphopeptide, malachite green phosphate absorbance; Q9GZU7; AID 493091;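 active means inhibition above about 50% at 20 µM, limit read from the data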;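 further: plate controls were DMSO wells with enzyme for no effect and wells lacking enzyme for full effect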
Target sequence (Q9GZU7 76-261 limits assumed): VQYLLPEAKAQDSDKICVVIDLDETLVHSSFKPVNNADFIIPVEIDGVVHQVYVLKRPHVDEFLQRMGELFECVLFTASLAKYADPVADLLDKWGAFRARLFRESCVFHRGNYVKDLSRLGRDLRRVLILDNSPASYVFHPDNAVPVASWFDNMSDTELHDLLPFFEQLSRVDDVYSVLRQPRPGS
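Material: truncated SCP-1 phosphatase (76-261aa) / Buffer or medium: 50 mM Tris acetate pH 5.5, 0.005% Tween-20, 10 mM MgCl2 / Compound dosing: one concentration, 20 µM, with 1.0% DMSO / Incubation: 45 min room-temperature reaction, 5 min colour, 30 min stabiliser / Detection: colorimetric free-phosphate detection, absorbance 630 nm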
SUMO1-SIM PPI = SUMO1-SIM interaction modulation; P63165; SUMO1 binding to a labelled peptide, TR-FRET, 1 h; inhibition, % at 20 µM; actives 0.33% (n = 360,000); in the data active means inhibition above about 37%
Target sequence (P63165 whole entry, looked up): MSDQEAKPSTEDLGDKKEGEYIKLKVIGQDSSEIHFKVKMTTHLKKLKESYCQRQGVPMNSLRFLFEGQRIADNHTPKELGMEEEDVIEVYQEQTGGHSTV
LMPTP inh = LMPTP (human) inhibition; actives 0.22% (n = 360,000); inhibition, % at 20 µM; P24666; recombinant LMPTP-A, OMFP fluorogenic substrate, fluorescence intensity;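 active means compounds that cut the enzyme signal by at least half of the control window in the single-dose screen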;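 further: plate controls were DMSO wells with enzyme plus substrate for no effect and substrate without enzyme for full effect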
Target sequence (P24666 whole entry, looked up): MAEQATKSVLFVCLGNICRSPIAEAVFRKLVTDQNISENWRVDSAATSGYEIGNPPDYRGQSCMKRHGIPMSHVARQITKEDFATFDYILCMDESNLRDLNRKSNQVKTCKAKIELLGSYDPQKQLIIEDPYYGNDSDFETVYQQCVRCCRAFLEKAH
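Test system: LMPTP-A phosphatase enzyme. Amount: LMPTP-A at 0.625 nM final in the reaction. Reagent: OMFP substrate, 400 µM final. Times: 50 min at room temperature. Signal: endpoint fluorescence intensity from OMFP dephosphorylation. Read-out basis: % inhibition. Benchmarks: no-enzyme and uninhibited controls.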
NadD block = NadD (S. aureus) enzyme inhibition | inhibition, % at 20 µM | purified NadD enzyme, colorimetric absorbance read-out | actives 0.78% (n = 360,000); in the data active means inhibition above about 26%
DNMT1 inh = inhibitors of human DNMT1 | P26358 | DNMT1 molecular beacon, Hinp1I cleavage, fluorescence | inhibition (reported as % activation of signal), % at 10 µM | actives 0.83% (n = 360,000) | AID 588458; in the data active means inhibition above about 50%
STEP block = blocks human striatal-enriched tyrosine phosphatase; AID 588621; inhibition, % at 20 µM; actives 0.25% (n = 360,000); recombinant STEP, OMFP fluorogenic substrate, fluorescence; P54829;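 active means inhibition at 20 µM, scaled per plate between control wells, above about 37%, limit read from the data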;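 further: 0% = DMSO with enzyme and substrate and 100% = substrate only without enzyme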
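Assay system: isolated STEP enzyme. Buffer or medium: pH 6.0 Bis-Tris with DTT and Tween 20. Also added: fluorogenic phosphatase substrate OMFP at 25 µM final. Dosing: 20 µM, 1% DMSO. Timing: 20 min reaction, room temperature, in the dark. Measured by: fluorescence intensity, excitation 480 nm, emission 540 nm. Evaluation: normalized % inhibition.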
NadD inh conf = confirmation of Staphylococcus aureus NadD inhibitors; shares compounds with NadD block; purified S. aureus NadD, colorimetric enzyme assay; inhibition, % at 20 µM; actives 13% (n = 2,000); in the data active means inhibition mostly above about 42%, no sharp cut-off; inactive means mostly below about 42%
Numbers without * were called inactive; / = not tested or not shown. Most compounds without a hit are left out; they make up all but 2.3% or so of the library.

SMILES	Scp1 inh	SUMO1-SIM PPI	LMPTP inh	NadD block	DNMT1 inh	STEP block	NadD inh conf
CCOC(=O)Nc1ccc2c(CNC(C)c3ccccc3OC)cc(=O)oc2c1 (configuration not stated)	1	-3	2	5	0	2	/
Cc1ccc2[nH]c(=O)c(C3C(C#N)=C(N)Oc4c3ccc3cccnc43)cc2c1 (configuration not stated)	-18	-10	1	45*	3	3	21
Cc1ccc(-c2cc(C(=O)Nc3ccc(S(=O)(=O)Nc4onc(C)c4C)cc3)c3ccccc3n2)cc1	2	-7	1	31*	-10	-3	66*
CCCOc1ccc(C(=O)NNC(=S)NC(=O)c2cc(-c3ccccc3)nc3ccccc23)cc1	-5	10	1	62*	-1	2	13
Cc1cccc(-n2nc(C(=O)Nc3ccccc3)n3c(=O)cc(-c4ccccc4)nc23)c1	-5	0	3	30*	0	3	-9
COc1ccc(OC)c(/C=C/C(=O)OCC(=O)Nc2nnc(-c3ccccc3)o2)c1	14	-4	3	44*	2	0	60*
Cc1ccc(Nc2nc(-c3sc(N)nc3C)cs2)cc1	2	10	-1	15	-17	-1	/
CC1=NN(c2ccccc2)C(=O)/C1=C/C=C/c1ccccc1	-12	31	2	-5	14	2	/
O=C(Nc1ccc(Cl)cc1)[C@@H]1[C@@H]2C(=O)N(c3ccc4ccccc4c3)C(=O)[C@@H]2[C@H]2C=CC=NN21	43	-1	2	57*	-8	3	31
COc1ccc(C)cc1-n1c(SCC(=O)Nc2cc(C)on2)nc2ccccc2c1=O	-13	2	0	-1	0	-2	/
CCNc1nc(NCC)nc(N/N=C/c2ccc([N+](=O)[O-])o2)n1	-11	-20	1	0	-10	2	/
COc1cccc(-c2ccc(NC(=O)C3CCCN(Cc4cnn(C(C)C)c4)C3)cc2)c1 (configuration not stated)	0	-3	1	-9	-11	4	/
Cc1sc(NC(=O)Cc2ccc3c(c2)OCO3)nc1-c1ccc2c(c1)CCN2C(=O)c1cccc(F)c1	4	-3	2	34*	-4	0	20
CC(=O)Nc1cc(NC(C)=O)cc(C(=O)NCC2(N3CCOCC3)CCCCC2)c1	40	4	2	5	15	1	/
Cc1ccc(Cn2c(C(C)Nc3nc(-c4ccc(Cl)c([N+](=O)[O-])c4)cs3)nc3cc(C(F)(F)F)ccc32)cc1 (configuration not stated)	14	1	4	37*	-4	1	37
CCCc1cc2c(=O)c(-c3nc4ccccc4s3)c(COCC(=O)O)oc2cc1O	11	-2	1	30*	-22	0	30
CCNC(=O)C1(C)CCN(C(=O)c2ccc(C(F)(F)F)cc2)C1 (configuration not stated)	/	1	-1	-4	0	-1	/
O=[N+]([O-])c1ccc(Nc2ccccc2)c2nonc12	-11	-90	16	-3	-10	8	/
COc1ccccc1NC(=O)C/C(C)=N/NC(=O)COc1c(Br)cc(Br)cc1OC	-4	4	1	-4	-5	2	/
Cc1ccc(NS(=O)(=O)c2cc(NC(=O)c3ccc4c(c3)NC(=O)CS4)ccc2Cl)c(C)c1	-3	6	5	37*	-16	4	52*
Cc1ccc(C(=O)NCC(=O)OCn2nnc3ccccc3c2=O)cc1	-5	0	-1	2	-3	-2	/
COc1cc(/C=C2\SC(=O)N(Cc3ccc(F)cc3)C2=O)cc([N+](=O)[O-])c1O	40	-11	40	38*	-3	20	4
COc1ccc(C(=O)Nc2nc3c(s2)Cc2cc(OC)ccc2-3)cc1	11	-2	4	38*	-17	10	9
COc1ccc(C(=O)Nc2ccc3ccccc3c2)cc1OC	-2	-3	3	-4	-2	2	/
O=C(NCc1ccccc1)C1c2ccccc2OCC(=O)N1CCc1c[nH]c2ccccc12 (configuration not stated)	/	1	0	2	/	/	/
SMILES	Scp1 inh	SUMO1-SIM PPI	LMPTP inh	NadD block	DNMT1 inh	STEP block	NadD inh conf
C=CCC1(Cl)C(=O)C(Cl)=C(N2CCOCC2)C1(OC)OC (configuration not stated)	-5	-5	-3	-9	2	1	/
COCCNC(=S)NNc1cccc(C(=O)O)c1	4	-2	-1	1	-4	1	/
Fc1cccc(CN2CCC(Cc3ccccc3)CC2)c1	-10	1	-1	-4	2	2	/
Clc1ccccc1OCc1nn2c(-c3ccncc3)nnc2s1	0	0	0	8	-2	4	/
C/C(=N\Nc1nc(-c2cc(C)ccc2C)cs1)c1cc2ccccc2oc1=O	-1	9	0	4	-3	-2	/
COc1ccc(-c2[nH]ncc2CN2CCCCCCC2)c(OC)c1	-2	-1	21	30*	-55	10	15
COc1ccc(C(=O)c2sc(Nc3cccc(OC)c3)c(C(=O)Nc3cccc(C)c3C)c2N)cc1	3	2	2	36*	24	6	-11
Cc1ccc(S(=O)(=O)NCC(=O)OCC(=O)NCc2cccs2)cc1	1	-2	1	-1	3	-1	/
Cc1cccc(Nc2nnc(SC/C(O)=C(\C#N)c3nc4ccccc4[nH]3)s2)c1C	1	22	0	45*	-18	2	41
COc1ccc(-c2csc(Nc3ccc(S(=O)(=O)Nc4cc(OC)nc(OC)n4)cc3)n2)cc1	-12	18	5	28*	-14	-8	42
CN(C)c1ccc(Sc2nnc(NC(=O)Nc3ccc(Cl)cc3Cl)s2)cc1	-17	-2	-1	39*	1	0	7
CCc1ccc(C(=O)N/N=C/c2ccncc2)s1	1	-19	1	-4	1	1	/
CCCCC[C@@H](C)N1C[C@@H](COCc2ccccc2)Oc2cc(N3CC[C@H](N(C)C)C3)ccc2S1(=O)=O	/	-43	-3	7	/	/	/
CN(CCc1ccccc1)C(C(=O)c1ccc2c(c1)OCO2)c1nnnn1-c1ccccc1NC(=O)OC(C)(C)C (configuration not stated)	/	-4	1	/	/	/	/
CSc1nc2ccccc2cc1/C=C(\C#N)c1cccc(Cl)c1	-7	2	1	3	6	3	/
